Laboratory results as given in ChEMBL document CHEMBL4004856, “Synthesis of new heterocyclic compounds based on pyrazolopyridine scaffold and evaluation of their neuroprotective potential in MPP+-induced neurodegeneration” (Eur J Med Chem, 2017).
Activity calls are given as the source filed them. The calls are words filed in the database; no cut-off is given here.

Tests used:
SH-SY5Y [1] = assay: Neuroprotective activity against MPP+-induced toxicity in human SH-SY5Y cells assessed as increase in cell viability at 5 uM preincubated for 1 hr followed by MPP+ addition measured up to 24 hrs by MTT assay relative to control; type: functional
Method in brief: (§1)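 SH-SY5Y cells seeded 2x10³/well and left to adhere 24 h. Compounds (5–20 μM, DMSO) were added 1 h before 2 mM MPP⁺ for 24 h at 37°C, 5% CO2. Viability was read by MTT (0.5 mg/ml final, 3 h), DMSO solubilisation and absorbance at 570/630 nm, expressed as % of vehicle control. Mean ± SD, n = 5.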

SH-SY5Y [2] = assay: Cytotoxicity against human SH-SY5Y cells assessed as reduction in cell viability up to 20 uM up to 24 hrs by MTT assay; type: cell-based
Method in brief: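 SH-SY5Y cells in DMEM with 10% FBS and penicillin/streptomycin at 37°C, 5% CO2, seeded 2x10³ cells/well and left to adhere 24 h. Compounds (5, 10, 20 μM, in DMSO) were added for 3, 6 and 24 h. MTT was then added (0.5 mg/ml final) for 3 h, and formazan was dissolved in DMSO and read at 570/630 nm. Values are relative to vehicle control.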

SH-SY5Y [3] = assay: Neuroprotective activity against MPP+-induced toxicity in human SH-SY5Y cells assessed as increase in cell viability preincubated for 1 hr followed by MPP+ addition measured up to 24 hrs by MTT assay; type: functional, cell-based; method in brief: as §1
SH-SY5Y [4] = assay: Neuroprotective activity against MPP+-induced toxicity in human SH-SY5Y cells assessed as increase in cell viability at 10 to 20 uM preincubated for 1 hr followed by MPP+ addition measured up to 24 hrs by MTT assay relative to control; type: functional; method in brief: as §1
SH-SY5Y [5] = assay: Neuroprotective activity against MPP+-induced toxicity in human SH-SY5Y cells assessed as ratio of Bcl2 to beta-actin protein expression level at 5 uM preincubated for 1 hr followed by MPP+ addition measured up to 12 hrs by Western blot method (reference value: 2.84 +/- 0.02); type: functional
Method in brief: (§2)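 SH-SY5Y cells seeded 5x10⁵/well and left to adhere 24 h. Compounds (1 or 5 μM) were added 1 h before 2 mM MPP⁺ for 12 h. Lysates in RIPA-type buffer; 10 μg protein run on 10% SDS gels and blotted to PVDF. Blots were probed with rabbit anti-bax, Bcl-2, Bcl-xl or caspase-3 (cleaved p17/p19) antibodies and detected by chemiluminescence. Densitometry was normalised to β-actin. Mean ± SD, n = 3.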

SH-SY5Y [6] = assay: Neuroprotective activity against MPP+-induced toxicity in human SH-SY5Y cells assessed as ratio of Bax to beta-actin protein expression level at 5 uM preincubated for 1 hr followed by MPP+ addition measured up to 12 hrs by Western blot method (reference value: 1.26); type: functional; method in brief: as §2
SH-SY5Y [7] = assay: Neuroprotective activity against MPP+-induced toxicity in human SH-SY5Y cells assessed as decrease in caspase-3 activation at 5 uM preincubated for 1 hr followed by MPP+ addition measured up to 12 hrs by Western blot method; type: functional, cell-based; method in brief: as §2
SH-SY5Y [8] = assay: Neuroprotective activity against MPP+-induced toxicity in human SH-SY5Y cells assessed as ratio of Bax to beta-actin protein expression level at 1 uM preincubated for 1 hr followed by MPP+ addition measured up to 12 hrs by Western blot method (reference value: 1.26); type: functional; method in brief: as §2
SH-SY5Y [9] = assay: Neuroprotective activity against MPP+-induced toxicity in human SH-SY5Y cells assessed as increase in Bcl-xl protein level at 1 uM preincubated for 1 hr followed by MPP+ addition measured up to 12 hrs by Western blot method; type: functional, cell-based; method in brief: as §2
SH-SY5Y [10] = assay: Neuroprotective activity against MPP+-induced toxicity in human SH-SY5Y cells assessed as decrease in caspase-3 activation at 1 uM preincubated for 1 hr followed by MPP+ addition measured up to 12 hrs by Western blot method; type: functional, cell-based; method in brief: as §2
SH-SY5Y [11] = assay: Neuroprotective activity against MPP+-induced toxicity in human SH-SY5Y cells assessed as decrease in Bax protein expression level preincubated for 1 hr followed by MPP+ addition measured up to 12 hrs by Western blot method; type: functional, cell-based; method in brief: as §2
SH-SY5Y [12] = assay: Neuroprotective activity against MPP+-induced toxicity in human SH-SY5Y cells assessed as increase in Bcl2 protein expression level at 1 uM preincubated for 1 hr followed by MPP+ addition measured up to 12 hrs by Western blot method
SH-SY5Y [13] = assay: Neuroprotective activity against MPP+-induced toxicity in human SH-SY5Y cells assessed as increase in Bcl2 protein expression level preincubated for 1 hr followed by MPP+ addition measured up to 12 hrs by Western blot method
SH-SY5Y [14] = assay: Neuroprotective activity against MPP+-induced toxicity in human SH-SY5Y cells assessed as increase in Bcl-xl protein level by measuring ratio of Bcl-xl to beta actin level at 5 uM preincubated for 1 hr followed by MPP+ addition measured up to 12 hrs by Western blot method (reference value: 0.27 +/- 0.001); type: functional; method in brief: as §2
SH-SY5Y [15] = assay: Neuroprotective activity against MPP+-induced toxicity in human SH-SY5Y cells assessed as increase in cell viability at 20 uM preincubated for 1 hr followed by MPP+ addition measured up to 24 hrs by MTT assay relative to control; type: functional; method in brief: as §1
SH-SY5Y [16] = assay: Neuroprotective activity against MPP+-induced toxicity in human SH-SY5Y cells assessed as increase in cell viability at 5 to 10 uM preincubated for 1 hr followed by MPP+ addition measured up to 24 hrs by MTT assay relative to control; type: functional; method in brief: as §1

SMILES | Activity (SH-SY5Y [1]) | Activity (SH-SY5Y [2]) | Activity (SH-SY5Y [3]) | Activity (SH-SY5Y [4]) | Ratio (SH-SY5Y [5]) | Ratio (SH-SY5Y [6]) | Activity (SH-SY5Y [7]) | Ratio (SH-SY5Y [8]) | Activity (SH-SY5Y [9]) | Activity (SH-SY5Y [10]) | Activity (SH-SY5Y [11]) | Activity (SH-SY5Y [12]) | Activity (SH-SY5Y [13]) | Ratio (SH-SY5Y [14]) | Activity (SH-SY5Y [15]) | Activity (SH-SY5Y [16])
COc1ccc(-c2c(C)nc3c(c(C)nn3-c3ccccc3)c2C)cc1 | 20 - 30% | Non-Toxic | Dose-dependent effect | 10 - 20% |  |  |  |  |  |  |  |  |  |  |  | 
Cc1nc2c(c(C)nn2-c2ccccc2)c(C)c1-c1ccc(C=O)cc1 | 20 - 30% | Non-Toxic | Dose-dependent effect | 10 - 20% | 2.63 | 0.49 - 1.03 | Active | 0.86 | Active | Active | Dose-dependent effect | inactive | Dose-dependent effect |  |  | 
CCOC(=O)c1ccc(-c2c(C)nc3c(c(C)nn3-c3ccccc3)c2C)cc1 | 20 - 30% | Non-Toxic | Dose-dependent effect | 10 - 20% |  |  |  |  |  |  |  |  |  |  |  | 
Cc1nc2c(c(C)nn2-c2ccccc2)c(C)c1-c1cccc(C#N)c1 | 20 - 30% | Non-Toxic | Dose-dependent effect | 10 - 20% |  |  |  |  |  |  |  |  |  |  |  | 
Cc1nc2c(c(C)nn2-c2ccccc2)c(C)c1-c1ccc(C(F)(F)F)cc1 | 20 - 30% | Non-Toxic | Dose-dependent effect | 10 - 20% | 0.85 | 0.49 - 1.03 | inactive | 0.85 | Active | Active | Dose-dependent effect | inactive | Dose-dependent effect | 0.28 |  | 
Cc1ccc(-c2c(C)nc3c(c(C)nn3-c3ccccc3)c2C)cc1 | 20 - 30% | Non-Toxic | Dose-dependent effect | 10 - 20% | 3.62 | 0.49 - 1.03 | Active | 1.11 | Active | Active | Dose-dependent effect | inactive | Dose-dependent effect |  |  | 
Cc1nc2c(c(C)nn2-c2ccccc2)c(C)c1-c1ccc([N+](=O)[O-])cc1 | 20 - 30% | Non-Toxic | Dose-dependent effect | 10 - 20% | 3.22 | 0.49 - 1.03 | inactive | 0.75 | Active | Active | Dose-dependent effect | inactive | Dose-dependent effect |  |  | 
Cc1nc2c(c(C)nn2-c2ccccc2)c(C)c1-c1cccs1 | 20 - 30% | Non-Toxic | Dose-dependent effect | 10 - 20% | 4.33 | 0.49 - 1.03 |  | 0.76 | Active | Active | Dose-dependent effect | inactive | Dose-dependent effect |  |  | 
Cc1nc2c(c(C)nn2-c2ccccc2)c(C)c1-c1ccccc1 | 20 - 30% | Non-Toxic | Dose-dependent effect | 10 - 20% |  |  |  |  |  |  |  |  |  |  |  | 
Cc1cccc(-c2c(C)nc3c(c(C)nn3-c3ccccc3)c2C)c1 | 20 - 30% | Non-Toxic | Dose-dependent effect | 10 - 20% |  |  |  |  |  |  |  |  |  |  |  | 
Cc1ccccc1-c1c(C)nc2c(c(C)nn2-c2ccccc2)c1C | 20 - 30% | Non-Toxic | Dose-dependent effect | 10 - 20% |  |  |  |  |  |  |  |  |  |  |  | 
Cc1nc2c(c(C)nn2-c2ccccc2)c(C)c1-c1ccc(F)nc1 |  | Non-Toxic | Dose-dependent effect |  |  |  |  |  |  |  |  |  |  |  | 10 - 20% | 20 - 30%
Cc1nc2c(c(C)nn2-c2ccccc2)c(C)c1-c1ccc(Cl)cc1 |  | Non-Toxic | Dose-dependent effect |  | 0.39 | 0.49 - 1.03 |  | 0.78 | Active | Active | Dose-dependent effect | inactive | Dose-dependent effect |  | 10 - 20% | 20 - 30%
Cc1nc2c(c(C)nn2-c2ccccc2)c(C)c1-c1ccc(N(C)C)cc1 | 20 - 30% | Non-Toxic | Dose-dependent effect | 10 - 20% |  |  |  |  |  |  |  |  |  |  |  | 
Cc1nc2c(c(C)nn2-c2ccccc2)c(C)c1Br | 20 - 30% | Non-Toxic | Dose-dependent effect | 10 - 20% |  |  |  |  |  |  |  |  |  |  |  | 
